Measurements: ChEMBL document CHEMBL1141179 (J Med Chem, 2005)

Legend:
[1] = molecular target: Somatostatin receptor type 2 (Homo sapiens, UniProt P30874); assay: Inhibition of 125I-[Leu8,D-Trp22,Tyr25]SRIF-28 binding to human somatostatin receptor type 2
Procedure, shortened: (§1)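 Human sst2 or sst3 receptor stably expressed in CCL39 cells. 20 µm cryostat sections of cell membrane pellets were used for autoradiographic binding. IC50 (nM) came from competitive displacement. Values are mean ± SEM when N ≥ 3; otherwise mean with single values.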

[2] = molecular target: Somatostatin receptor type 4 (Homo sapiens, UniProt P31391); assay: Inhibition of 125I-[Leu8,D-Trp22,Tyr25]SRIF-28 binding to human somatostatin receptor type 4
Chain of Somatostatin receptor type 4 (P31391 whole entry): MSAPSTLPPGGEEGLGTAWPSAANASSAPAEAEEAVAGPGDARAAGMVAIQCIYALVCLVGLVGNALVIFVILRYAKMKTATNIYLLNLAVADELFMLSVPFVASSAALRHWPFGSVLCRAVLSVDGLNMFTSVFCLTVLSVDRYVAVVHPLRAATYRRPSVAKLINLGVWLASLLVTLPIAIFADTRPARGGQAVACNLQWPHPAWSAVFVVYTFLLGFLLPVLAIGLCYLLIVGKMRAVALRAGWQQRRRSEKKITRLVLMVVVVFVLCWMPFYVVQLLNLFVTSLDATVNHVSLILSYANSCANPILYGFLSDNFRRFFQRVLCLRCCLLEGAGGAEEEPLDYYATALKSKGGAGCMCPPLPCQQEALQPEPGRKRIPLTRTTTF

[3] = molecular target: Somatostatin receptor type 1 (Homo sapiens, UniProt P30872); assay: Inhibition of 125I-[Leu8,D-Trp22,Tyr25]SRIF-28 binding to human somatostatin receptor type 1
Chain of Somatostatin receptor type 1 (P30872 whole entry): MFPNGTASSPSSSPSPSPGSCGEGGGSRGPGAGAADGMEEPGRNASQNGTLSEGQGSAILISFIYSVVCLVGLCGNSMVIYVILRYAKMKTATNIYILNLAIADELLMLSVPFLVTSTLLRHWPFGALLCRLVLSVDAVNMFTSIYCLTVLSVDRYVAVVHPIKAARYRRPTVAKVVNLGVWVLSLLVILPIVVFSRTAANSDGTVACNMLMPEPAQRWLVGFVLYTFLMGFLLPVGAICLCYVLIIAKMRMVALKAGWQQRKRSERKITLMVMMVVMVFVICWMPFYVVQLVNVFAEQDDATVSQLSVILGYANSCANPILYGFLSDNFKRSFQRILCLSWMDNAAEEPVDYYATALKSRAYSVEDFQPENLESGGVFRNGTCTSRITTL
Procedure, shortened: (§2)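 Human sst1 or sst5 receptor stably expressed in CHO-K1 cells. 20 µm cryostat sections of cell membrane pellets were used for receptor autoradiography. IC50 (nM) came from competitive radioligand displacement. Values are mean ± SEM when N ≥ 3; otherwise mean with single values.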

[4] = molecular target: Somatostatin receptor type 5 (Homo sapiens, UniProt P35346); assay: Inhibition of 125I-[Leu8,D-Trp22,Tyr25]SRIF-28 binding to human somatostatin receptor type 5; procedure, shortened: as §2
Chain of Somatostatin receptor type 5 (P35346 whole entry): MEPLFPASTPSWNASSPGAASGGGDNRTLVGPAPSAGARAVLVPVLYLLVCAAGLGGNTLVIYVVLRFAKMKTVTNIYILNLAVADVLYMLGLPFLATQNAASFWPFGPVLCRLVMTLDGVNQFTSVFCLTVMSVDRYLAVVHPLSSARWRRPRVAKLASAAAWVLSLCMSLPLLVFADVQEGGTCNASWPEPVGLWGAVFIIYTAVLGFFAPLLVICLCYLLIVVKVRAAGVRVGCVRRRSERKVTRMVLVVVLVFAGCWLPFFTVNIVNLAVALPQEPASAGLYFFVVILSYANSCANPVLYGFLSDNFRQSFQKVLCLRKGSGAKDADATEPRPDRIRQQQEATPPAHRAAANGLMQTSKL

[5] = molecular target: Somatostatin receptor type 3 (Homo sapiens, UniProt P32745); assay: Inhibition of 125I-[Leu8,D-Trp22,Tyr25]SRIF-28 binding to human somatostatin receptor type 3; procedure, shortened: as §1
Chain of Somatostatin receptor type 3 (P32745 whole entry): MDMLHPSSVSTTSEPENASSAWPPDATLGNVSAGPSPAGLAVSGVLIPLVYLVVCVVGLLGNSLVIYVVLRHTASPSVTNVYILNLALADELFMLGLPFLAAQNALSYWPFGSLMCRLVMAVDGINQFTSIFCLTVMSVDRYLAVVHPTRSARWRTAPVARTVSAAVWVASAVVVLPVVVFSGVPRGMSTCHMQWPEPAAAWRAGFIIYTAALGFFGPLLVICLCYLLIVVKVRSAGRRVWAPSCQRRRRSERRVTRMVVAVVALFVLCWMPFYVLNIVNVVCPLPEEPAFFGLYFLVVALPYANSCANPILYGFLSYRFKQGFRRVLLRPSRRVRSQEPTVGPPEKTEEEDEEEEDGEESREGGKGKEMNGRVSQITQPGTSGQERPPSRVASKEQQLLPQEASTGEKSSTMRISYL

Chain of Somatostatin receptor type 2 (P30874 whole entry): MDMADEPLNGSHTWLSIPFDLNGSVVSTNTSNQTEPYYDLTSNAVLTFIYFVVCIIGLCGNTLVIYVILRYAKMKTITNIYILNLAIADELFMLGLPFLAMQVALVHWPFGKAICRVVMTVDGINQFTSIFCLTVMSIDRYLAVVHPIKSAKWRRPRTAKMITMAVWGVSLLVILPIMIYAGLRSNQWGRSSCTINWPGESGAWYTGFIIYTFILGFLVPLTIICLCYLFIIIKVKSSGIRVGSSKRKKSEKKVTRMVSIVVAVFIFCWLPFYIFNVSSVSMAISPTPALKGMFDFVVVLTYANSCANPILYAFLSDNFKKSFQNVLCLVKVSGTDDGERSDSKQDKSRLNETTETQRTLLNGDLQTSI

IC50 [1]	IC50 [2]	IC50 [3]	IC50 [4]	IC50 [5]	Structure (SMILES)
> 1 µM	> 1 µM	0.094 µM	> 1 µM	> 1 µM	CC(C)NCc1ccc(C[C@@H]2NC(=O)[C@@H](Cc3c[nH]c4ccccc34)NC(=O)[C@@H]3CCC(=O)NCCCCC[C@H](NC(=O)[C@H](Cc4ccccc4)NC(=O)[C@H]([C@@H](C)O)NC2=O)C(=O)N[C@@H](CO)C(=O)N[C@H](C(=O)O)CSSC[C@H](NC(=O)[C@@H](N)Cc2ccc(O)cc2)C(=O)N[C@@H](CCCCN)C(=O)N[C@@H](Cc2ccccc2)C(=O)N3)cc1
> 1 µM	> 1 µM	0.204 µM	> 1 µM	0.772 µM	CC(C)NCc1ccc(C[C@@H]2NC(=O)[C@@H](Cc3c[nH]c4ccccc34)NC(=O)[C@@H]3CCC(=O)NCCCCCC[C@@H](NC(=O)[C@H](Cc4ccccc4)NC(=O)[C@H]([C@@H](C)O)NC2=O)C(=O)N[C@@H](CO)C(=O)N[C@H](C(=O)O)CSSC[C@H](NC(=O)[C@@H](N)Cc2ccc(O)cc2)C(=O)N[C@@H](CCCCN)C(=O)N[C@@H](Cc2ccccc2)C(=O)N3)cc1
0.005 µM	0.0014 µM	0.112 µM	0.0095 µM	0.011 µM	C[C@@H](O)[C@@H]1NC(=O)[C@H](Cc2ccccc2)NC(=O)[C@H]([C@@H](C)O)NC(=O)[C@H](CCCCN)NC(=O)[C@@H](Cc2c[nH]c3ccccc23)NC(=O)[C@H](Cc2ccccc2)NC(=O)[C@H](Cc2ccccc2)NC(=O)[C@H](CC(N)=O)NC(=O)[C@@H](N)CSSC[C@@H](C(=O)O)NC1=O
> 1 µM	> 1 µM	0.167 µM	> 1 µM	> 1 µM	CC(C)NCc1ccc(C[C@@H]2NC(=O)[C@@H](Cc3c[nH]c4ccccc34)NC(=O)[C@@H]3CCC(=O)NCCCC(=O)NCCC[C@H](NC(=O)[C@H](Cc4ccccc4)NC(=O)[C@H]([C@@H](C)O)NC2=O)C(=O)N[C@@H](CO)C(=O)N[C@H](C(=O)O)CSSC[C@H](NC(=O)[C@@H](N)Cc2ccc(O)cc2)C(=O)N[C@@H](CCCCN)C(=O)N[C@@H](Cc2ccccc2)C(=O)N3)cc1
> 1 µM	> 1 µM	0.208 µM	> 1 µM	> 1 µM	CC(C)NCc1ccc(C[C@@H]2NC(=O)[C@@H](Cc3c[nH]c4ccccc34)NC(=O)[C@H](Cc3ccccc3)NC(=O)[C@@H]3CCC(=O)NCCCC[C@H](NC(=O)[C@H](Cc4ccccc4)NC(=O)[C@H]([C@@H](C)O)NC2=O)C(=O)N[C@@H](CO)C(=O)N[C@H](C(=O)O)CSSC[C@H](NC(=O)[C@@H](N)Cc2ccc(O)cc2)C(=O)N[C@@H](CCCCN)C(=O)N3)cc1
> 1 µM	> 1 µM	> 1 µM	> 1 µM	> 1 µM	CC(C)NCc1ccc(C[C@@H]2NC(=O)[C@@H](Cc3c[nH]c4ccccc34)NC(=O)[C@H]3CCC(=O)NCC[C@H](NC(=O)[C@H]([C@@H](C)O)NC2=O)C(=O)N[C@@H]([C@@H](C)O)C(=O)N[C@@H](CO)C(=O)N[C@H](C(=O)O)CSSC[C@H](NC(=O)[C@@H](N)Cc2ccc(O)cc2)C(=O)N[C@@H](CCCCN)C(=O)N[C@@H](Cc2ccccc2)C(=O)N3)cc1
> 1 µM	> 1 µM	0.274 µM	> 1 µM	> 1 µM	CC(C)NCc1ccc(C[C@@H]2NC(=O)[C@@H](Cc3c[nH]c4ccccc34)NC(=O)[C@@H]3CCC(=O)NCCCC(=O)NCCCC[C@H](NC(=O)[C@H](Cc4ccccc4)NC(=O)[C@H]([C@@H](C)O)NC2=O)C(=O)N[C@@H](CO)C(=O)N[C@H](C(=O)O)CSSC[C@H](NC(=O)[C@@H](N)Cc2ccc(O)cc2)C(=O)N[C@@H](CCCCN)C(=O)N[C@@H](Cc2ccccc2)C(=O)N3)cc1
> 1 µM	> 1 µM	0.064 µM	> 1 µM	> 1 µM	CC(C)NCc1ccc(C[C@@H]2NC(=O)[C@@H](Cc3c[nH]c4ccccc34)NC(=O)[C@@H]3CCC(=O)NCCC(=O)NCCC[C@H](NC(=O)[C@H](Cc4ccccc4)NC(=O)[C@H]([C@@H](C)O)NC2=O)C(=O)N[C@@H](CO)C(=O)N[C@H](C(=O)O)CSSC[C@H](NC(=O)[C@@H](N)Cc2ccc(O)cc2)C(=O)N[C@@H](CCCCN)C(=O)N[C@@H](Cc2ccccc2)C(=O)N3)cc1
> 1 µM	0.099 µM	0.782 µM	> 1 µM	> 1 µM	CC(C)NCc1ccc(C[C@@H]2NC(=O)[C@@H](Cc3c[nH]c4ccccc34)NC(=O)[C@@H]3CCC(=O)NCCCCC[C@@H](NC(=O)[C@H](Cc4ccccc4)NC(=O)[C@H]([C@@H](C)O)NC2=O)C(=O)N[C@@H](CO)C(=O)N[C@H](C(=O)O)CSSC[C@H](NC(=O)[C@@H](N)Cc2ccc(O)cc2)C(=O)N[C@@H](CCCCN)C(=O)N[C@@H](Cc2ccccc2)C(=O)N3)cc1
> 1 µM	> 1 µM	0.554 µM	> 1 µM	> 1 µM	CC(C)NCc1ccc(C[C@@H]2NC(=O)[C@@H](Cc3c[nH]c4ccccc34)NC(=O)[C@@H]3CCC(=O)NCCC[C@H](NC(=O)[C@H](Cc4ccccc4)NC(=O)[C@H]([C@@H](C)O)NC2=O)C(=O)N[C@@H](CO)C(=O)N[C@H](C(=O)O)CSSC[C@H](NC(=O)[C@@H](N)Cc2ccc(O)cc2)C(=O)N[C@@H](CCCCN)C(=O)N[C@@H](Cc2ccccc2)C(=O)N3)cc1
> 1 µM	> 1 µM	0.074 µM	> 1 µM	> 1 µM	CC(C)NCc1ccc(C[C@@H]2NC(=O)[C@@H](Cc3c[nH]c4ccccc34)NC(=O)[C@@H]3CCC(=O)NCCC(=O)NCC[C@H](NC(=O)[C@H](Cc4ccccc4)NC(=O)[C@H]([C@@H](C)O)NC2=O)C(=O)N[C@@H](CO)C(=O)N[C@H](C(=O)O)CSSC[C@H](NC(=O)[C@@H](N)Cc2ccc(O)cc2)C(=O)N[C@@H](CCCCN)C(=O)N[C@@H](Cc2ccccc2)C(=O)N3)cc1
> 1 µM	> 1 µM	> 1 µM	> 1 µM	> 1 µM	CC(C)NCc1ccc(C[C@@H]2NC(=O)[C@@H](Cc3c[nH]c4ccccc34)NC(=O)[C@H](Cc3ccccc3)NC(=O)[C@@H]3CCC(=O)NCCCC[C@H](NC(=O)[C@H]([C@@H](C)O)NC2=O)C(=O)N[C@@H]([C@@H](C)O)C(=O)N[C@@H](CO)C(=O)N[C@H](C(=O)O)CSSC[C@H](NC(=O)[C@@H](N)Cc2ccc(O)cc2)C(=O)N[C@@H](CCCCN)C(=O)N3)cc1
> 1 µM	0.215 µM	0.62 µM	> 1 µM	> 1 µM	CC(C)NCc1ccc(C[C@H]2C(=O)N[C@@H]([C@@H](C)O)C(=O)N[C@@H](Cc3ccc(O)c(I)c3)C(=O)N[C@@H]3CCCCCCNC(=O)CC[C@H](NC(=O)[C@H](Cc4ccccc4)NC(=O)[C@H](CCCCN)NC(=O)[C@@H](N)CSSC[C@@H](C(=O)O)NC(=O)[C@H](CO)NC3=O)C(=O)N[C@H](Cc3c[nH]c4ccccc34)C(=O)N2C)cc1
> 1 µM	> 1 µM	0.597 µM	> 1 µM	> 1 µM	CC(C)NCc1ccc(C[C@@H]2NC(=O)[C@@H](Cc3c[nH]c4ccccc34)NC(=O)[C@H](Cc3ccccc3)NC(=O)[C@@H]3CCC(=O)NCC[C@H](NC(=O)[C@H]([C@@H](C)O)NC2=O)C(=O)N[C@@H]([C@@H](C)O)C(=O)N[C@@H](CO)C(=O)N[C@H](C(=O)O)CSSC[C@H](NC(=O)[C@@H](N)Cc2ccc(O)cc2)C(=O)N[C@@H](CCCCN)C(=O)N3)cc1
> 1 µM	> 1 µM	0.053 µM	> 1 µM	> 1 µM	CC(C)NCc1ccc(C[C@@H]2NC(=O)[C@@H](Cc3c[nH]c4ccccc34)NC(=O)[C@@H]3CCC(=O)NCCCC[C@H](NC(=O)[C@H](Cc4ccccc4)NC(=O)[C@H]([C@@H](C)O)NC2=O)C(=O)N[C@@H](CO)C(=O)N[C@H](C(=O)O)CSSC[C@H](NC(=O)[C@@H](N)Cc2ccc(O)cc2)C(=O)N[C@@H](CCCCN)C(=O)N[C@@H](Cc2ccccc2)C(=O)N3)cc1
> 1 µM	> 1 µM	> 1 µM	> 1 µM	> 1 µM	CC(C)NCc1ccc(C[C@@H]2NC(=O)[C@@H](Cc3c[nH]c4ccccc34)NC(=O)[C@H](Cc3ccccc3)NC(=O)[C@@H]3CC(=O)NC[C@H](NC(=O)[C@H](Cc4ccccc4)NC(=O)[C@H]([C@@H](C)O)NC2=O)C(=O)N[C@@H](CO)C(=O)N[C@H](C(=O)O)CSSC[C@H](NC(=O)[C@@H](N)Cc2ccc(O)cc2)C(=O)N[C@@H](CCCCN)C(=O)N3)cc1
> 1 µM	> 1 µM	0.72 µM	–	0.445 µM	CC(C)NCc1ccc(C[C@@H]2NC(=O)C(Cc3c[nH]c4ccccc34)NC(=O)[C@H](Cc3ccccc3)NC(=O)[C@@H](Cc3ccccc3)NC(=O)[C@H](NC(=O)[C@@H](N)Cc3ccc(O)cc3)CSSC[C@@H](C(=O)O)NC(=O)[C@@H]([C@@H](C)O)NC(=O)[C@H](Cc3ccccc3)NC(=O)[C@@H]([C@@H](C)O)NC2=O)cc1 (stereo in doubt)
> 1 µM	> 1 µM	0.016 µM	> 1 µM	> 1 µM	CC(C)NCc1ccc(C[C@@H]2NC(=O)[C@@H](Cc3c[nH]c4ccccc34)NC(=O)[C@@H]3CCC(=O)NCCCCCC[C@H](NC(=O)[C@H](Cc4ccccc4)NC(=O)[C@H]([C@@H](C)O)NC2=O)C(=O)N[C@@H](CO)C(=O)N[C@H](C(=O)O)CSSC[C@H](NC(=O)[C@@H](N)Cc2ccc(O)cc2)C(=O)N[C@@H](CCCCN)C(=O)N[C@@H](Cc2ccccc2)C(=O)N3)cc1
